CHO parental Ca: counter-screen: ATP calcium response change in parental CHO cells; parental CHO-K1, ATP-induced calcium, Fluo-8 fluorescence; inhibition, % at 5.6 µM; actives 0.63% (n = 330,000); AID 463079;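 active = inhibition above that plate's mean sample inhibition plus 3 SD, cut at about 26% in these data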;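 note: 0% = ATP-challenged DMSO wells and 100% = DMSO wells without ATP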
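Test system: untransfected parental CHO cell line. Compound: one dose, 5.6 µM nominal. Detection: intracellular calcium via Fluo-8 no-wash fluorescent dye. Measure: % inhibition. Benchmarks: ATP-challenged DMSO wells low, unchallenged DMSO wells high.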
OX1R antag-1: antagonists of human orexin 1 receptor (OX1R). OX1R-expressing cells, FRET antagonist read-out. inhibition, % at 6.6 µM. actives 1.8% (n = 330,000); in the data active = inhibition mostly above about 38%, no sharp cut-off; inactive = mostly below about 40%;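 note: 0% = agonist challenge alone and 100% = reference antagonist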
Target sequence (O43613 whole entry, looked up): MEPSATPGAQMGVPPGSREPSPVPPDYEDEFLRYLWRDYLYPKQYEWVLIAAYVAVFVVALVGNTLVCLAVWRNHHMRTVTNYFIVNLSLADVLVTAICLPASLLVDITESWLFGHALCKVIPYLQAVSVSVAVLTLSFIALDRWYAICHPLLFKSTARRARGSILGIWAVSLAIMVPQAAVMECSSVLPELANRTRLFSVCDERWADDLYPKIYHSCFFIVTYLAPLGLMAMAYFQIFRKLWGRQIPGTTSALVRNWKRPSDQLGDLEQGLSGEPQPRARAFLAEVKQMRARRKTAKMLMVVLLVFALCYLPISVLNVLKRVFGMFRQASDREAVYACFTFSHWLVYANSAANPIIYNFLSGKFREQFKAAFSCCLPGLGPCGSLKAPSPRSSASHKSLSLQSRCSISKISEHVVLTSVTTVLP
OX1R antag-2: human HCRTR1 antagonism; inhibition, % at 5 µM; AID 434989; CHO/OX1R cells, Fluo-8 calcium fluorescence, orexin A; actives 0.43% (n = 330,000);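 active = inhibition above its plate's threshold, mean inhibition of all tested compounds on the plate plus 3 SD, cut at about 37% in these data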;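 note: 0% = orexin A challenge wells and 100% = SB-334867-A antagonist wells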
MPTP block: permeability transition pore inhibition. isolated mouse mitochondria, Ca2+ swelling absorbance, 30 min. inhibition, % at 10 µM. actives 1.4% (n = 360,000). AID 602449;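 active = inhibition of 50% or more, scaled per plate between neutral and stimulator controls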;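 note: 0% = DMSO wells given calcium and 100% = 1 mM EGTA wells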
GPR7 antag: antagonists of human GPR7 (neuropeptides B/W receptor 1); GPR7-expressing cells, fluorescence antagonist assay; inhibition, % at 4.4 µM; actives 1.1% (n = 290,000); P48145; in the data active = inhibition above about 16%, passing the limit was not always enough;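 note: cells stimulated with the agonist NPW; 0% = agonist with vehicle and 100% = vehicle without agonist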
MPTP counter: membrane potential counter-screen of mitochondrial pore inhibitors; actives 78% (n = 5,000); shares compounds with MPTP block; isolated mitochondria, Rhodamine 123 fluorescence; inhibition, % at 10 µM; AID 624504; in the data active = inhibition above about 22%;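 note: 0% = DMSO vehicle and 100% = positive control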
MPTP swell DR: MPTP inhibition, dose response swelling confirmation | shares compounds with MPTP block | isolated mitochondria swelling, absorbance | IC50, µM | actives 58% (n = 780) | AID 651561; in the data active = IC50 below about 20 µM
MPTP counter DR: active in counter-screen for permeability transition pore inhibitors; IC50, µM; actives 49% (n = 780); isolated mitochondria counterscreen, fluorescence read-out; shares compounds with MPTP block; in the data active = IC50 below about 80 µM
Numbers without * were called inactive. In the library only some 3.8% were active in any assay of this set; here they are far more common.

What do the screens show for `CCCN(CC(=O)Nc1ccccc1Br)CC(=O)Nc1ccc(F)c(F)c1F`?
CHO parental Ca: -17.9; OX1R antag-1: 17.6; OX1R antag-2: -22.9; MPTP block: 5.4; GPR7 antag: 3.1

How did CC(C)(C)c1ccc(OCc2ccc(C(=O)N/N=C3\CC4CC=CC34)cc2)cc1 (configuration not stated) do in these assays?
CHO parental Ca: -2.8; OX1R antag-1: 12.0; OX1R antag-2: -7.1; MPTP block: 54.7*; GPR7 antag: -11.6; MPTP counter: 1.8; MPTP swell DR: inactive; MPTP counter DR: 25.3*

What do the screens show for `O=C1CCCCCC(=O)[C@H](O)C[C@H](c2ccccc2)O1`?
MPTP block: 0.5

What do the screens show for `CCc1cc2ccc(C)c(C)c2nc1SCC(=O)NNC(=O)c1ccco1`?
CHO parental Ca: -14.6; OX1R antag-1: 27.6; OX1R antag-2: -29.7; MPTP block: 1.5; GPR7 antag: -12.9

What do the screens show for `COCCN1Cc2cccc(C(=O)Nc3ccc(C)cc3)c2C1=O`?
CHO parental Ca: -17.0; OX1R antag-1: 25.7; OX1R antag-2: -24.3; MPTP block: 0.4; GPR7 antag: -16.4

What do the screens show for `CCOc1ccc(S(=O)(=O)N2CCC(C(=O)NCc3ccco3)CC2)cc1`?
CHO parental Ca: 0.8; OX1R antag-1: 9.8; OX1R antag-2: -2.9; MPTP block: -0.9; GPR7 antag: 11.5

How did CCc1nc2ccc(C(=O)NCCCN3CCCC3=O)cn2c1N(C)C(=O)COc1ccccc1 do in these assays?
MPTP block: 0.4

How did CN(C(=O)CCCN1C(=O)c2ccccc2C1=O)C1CCCCC1 do in these assays?
CHO parental Ca: -14.2; OX1R antag-1: 3.8; OX1R antag-2: -8.9; MPTP block: 0.6

Results for O=C(CCc1ccc(O)cc1)N/N=C/c1coc2ccccc2c1=O ?
CHO parental Ca: -12.9; OX1R antag-1: 2.5; OX1R antag-2: -3.4; MPTP block: 4.4; GPR7 antag: -12.1

How did Cc1ccc(SC/C(O)=C(\C#N)c2nc3ccccc3s2)cc1 do in these assays?
CHO parental Ca: -6.2; OX1R antag-1: 71.8; OX1R antag-2: 2.2; MPTP block: 94.4*; GPR7 antag: 3.7; MPTP counter: 90.7*

Results for COCCCNCCOCCOc1ccc(Cl)cc1C(C)(C)C ?
CHO parental Ca: -7.3; OX1R antag-1: 3.8; OX1R antag-2: -7.0; MPTP block: 61.3*; GPR7 antag: 35.2*; MPTP counter: -15.5; MPTP swell DR: 4.33*; MPTP counter DR: >80

Results for COc1ccc(-c2cc(C(F)(F)F)nc(SCCC(=O)NCc3ccccc3)n2)cc1 ?
CHO parental Ca: -26.5; OX1R antag-1: 9.1; OX1R antag-2: -33.7; MPTP block: 59.6*; GPR7 antag: -1.0; MPTP counter: 2.1; MPTP swell DR: >100; MPTP counter DR: >80

Results for O=C1c2ccccc2-c2cccc(NS(=O)(=O)c3ccc(C(F)(F)F)cc3)c21 ?
CHO parental Ca: 4.1; OX1R antag-1: 11.4; OX1R antag-2: -12.3; MPTP block: 64.3*; GPR7 antag: -15.8; MPTP counter: 37.7*

How did O=C(NCc1ccccc1Cl)[C@H]1CCCN1C(=O)[C@H]1CCCN1C(=O)c1cccc2ccccc12 do in these assays?
MPTP block: 0.5

Results for CCOC(=O)c1ccc(NC(=O)Nc2ccc3c4c(cccc24)C(=O)N3CC)cc1 ?
CHO parental Ca: -5.1; OX1R antag-1: -0.4; OX1R antag-2: -26.4; MPTP block: 94.9*; GPR7 antag: 13.3; MPTP counter: 32.8*

How did COCCNC(=O)C(c1ccc(F)cc1)N(Cc1ccco1)C(=O)CCC(=O)Nc1ccccn1 (configuration not stated) do in these assays?
CHO parental Ca: -15.2; OX1R antag-1: 40.4; OX1R antag-2: -11.2; MPTP block: -0.2; GPR7 antag: -14.7

Results for CCN(CC)C(=O)c1oc2ccc(S(=O)(=O)N3CC(C)CC(C)C3)cc2c1C (configuration not stated) ?
CHO parental Ca: 41.0*; OX1R antag-1: 60.1; OX1R antag-2: 33.3; MPTP block: 51.1*; GPR7 antag: 3.8; MPTP counter: 75.4*

Results for Fc1ccccc1NC(=S)Nc1ccc(Br)cc1 ?
CHO parental Ca: -0.3; OX1R antag-1: 11.8; OX1R antag-2: -1.3; MPTP block: 97.0*; GPR7 antag: -2.4; MPTP counter: 94.8*

What do the screens show for `CCCOc1ccc(C(=O)C(CN2CCCC2)c2ccccc2)cc1` (configuration not stated)?
CHO parental Ca: -3.3; OX1R antag-1: 13.2; OX1R antag-2: -20.1; MPTP block: 79.1*; GPR7 antag: -10.2; MPTP counter: -11.3

What do the screens show for `c1ccc(CNc2nc(NCc3ccccc3)c3sccc3n2)cc1`?
MPTP block: 91.3*; MPTP counter: 103.7*

What do the screens show for `CC(NC(=O)Nc1cccc([N+](=O)[O-])c1)(C(F)(F)F)C(F)(F)F`?
CHO parental Ca: -15.4; OX1R antag-1: 43.2; OX1R antag-2: 2.2; MPTP block: 106.1*; GPR7 antag: -0.8; MPTP counter: 101.9*

How did CCC1CCCCN1C(=O)COC(=O)CSc1ccc(C(N)=O)cc1[N+](=O)[O-] (configuration not stated) do in these assays?
CHO parental Ca: -16.6; OX1R antag-1: 20.4; OX1R antag-2: -12.4; MPTP block: 0.0

Results for O=C(CN1CCCc2ccccc21)Nc1cc(S(=O)(=O)N2CCCC2)ccc1Cl ?
CHO parental Ca: -21.0; OX1R antag-1: 3.1; OX1R antag-2: -9.0; MPTP block: -0.8

What do the screens show for `NCC(O)CN1CCN(Cc2ccccc2)CC1` (configuration not stated)?
CHO parental Ca: -2.8; OX1R antag-1: 1.7; OX1R antag-2: -9.8; MPTP block: 0.5; GPR7 antag: 8.3

Results for CCOC(=O)c1c(-c2cccs2)csc1NC(=O)CC(C)C ?
CHO parental Ca: -17.1; OX1R antag-1: 4.8; OX1R antag-2: -31.7; MPTP block: 57.4*; GPR7 antag: -15.5; MPTP counter: -0.9; MPTP swell DR: >100; MPTP counter DR: >80

Results for CC(C)NC(=S)N1CCN(c2ncccn2)CC1 ?
CHO parental Ca: 6.1; OX1R antag-1: 9.0; OX1R antag-2: -4.4; MPTP block: -1.1; GPR7 antag: -4.9
